Ends that are not written are not given here.
Tests used:
integrin αvβ3 = integrin αvβ3 (Homo sapiens, UniProt P05106+P06756); experiment: Bio-layer interferometry; assay type: binding
Summary of the method: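 Biotinylated test peptide, 25 μM stock in 5% DMSO/95% water, diluted 100-fold in 0.05% Tween 20 in 1X PBS. The peptide was loaded onto streptavidin biosensors for 300 s, with 60 s buffer-only steps on either side. Association ran 600 s against human recombinant integrin αvβ3 at 10–300 nM in the same buffer. kon and koff were fitted to a single-binding-site association model.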

MDA-MB-231 tumors = experiment: Biodistribution in orthotopic MDA-MB-231 xenograft mouse model; assay type: in vivo; conditions: AXT050-IRD800 intravenous, organs harvested 24 h post injection

Sequence of integrin αvβ3 (P06756 31-992 limits assumed): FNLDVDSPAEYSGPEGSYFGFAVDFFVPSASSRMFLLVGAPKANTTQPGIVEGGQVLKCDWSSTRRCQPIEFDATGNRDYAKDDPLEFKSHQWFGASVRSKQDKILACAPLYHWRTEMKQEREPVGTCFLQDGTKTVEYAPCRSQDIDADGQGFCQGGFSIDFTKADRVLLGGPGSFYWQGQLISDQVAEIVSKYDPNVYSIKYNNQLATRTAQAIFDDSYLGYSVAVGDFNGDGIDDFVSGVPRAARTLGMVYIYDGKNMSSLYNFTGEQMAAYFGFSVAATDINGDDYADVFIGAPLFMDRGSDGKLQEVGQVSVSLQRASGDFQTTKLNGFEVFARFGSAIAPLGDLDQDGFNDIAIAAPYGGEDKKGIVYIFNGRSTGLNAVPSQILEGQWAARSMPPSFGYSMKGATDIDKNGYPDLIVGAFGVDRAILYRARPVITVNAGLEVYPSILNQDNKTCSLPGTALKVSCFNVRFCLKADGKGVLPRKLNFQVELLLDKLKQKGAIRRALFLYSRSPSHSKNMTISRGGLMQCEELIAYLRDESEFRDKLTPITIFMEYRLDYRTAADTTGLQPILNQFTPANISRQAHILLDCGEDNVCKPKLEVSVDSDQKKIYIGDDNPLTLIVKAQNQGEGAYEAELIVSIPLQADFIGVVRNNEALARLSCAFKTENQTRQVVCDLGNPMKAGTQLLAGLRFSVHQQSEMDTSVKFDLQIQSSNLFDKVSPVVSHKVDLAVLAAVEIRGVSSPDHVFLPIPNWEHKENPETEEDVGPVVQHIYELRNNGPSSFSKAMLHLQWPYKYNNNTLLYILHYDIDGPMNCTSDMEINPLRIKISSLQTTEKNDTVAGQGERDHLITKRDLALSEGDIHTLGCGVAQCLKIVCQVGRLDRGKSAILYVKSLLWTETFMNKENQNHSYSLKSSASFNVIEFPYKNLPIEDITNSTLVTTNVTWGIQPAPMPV
Sequence of integrin αvβ3 (P05106 27-718 limits assumed): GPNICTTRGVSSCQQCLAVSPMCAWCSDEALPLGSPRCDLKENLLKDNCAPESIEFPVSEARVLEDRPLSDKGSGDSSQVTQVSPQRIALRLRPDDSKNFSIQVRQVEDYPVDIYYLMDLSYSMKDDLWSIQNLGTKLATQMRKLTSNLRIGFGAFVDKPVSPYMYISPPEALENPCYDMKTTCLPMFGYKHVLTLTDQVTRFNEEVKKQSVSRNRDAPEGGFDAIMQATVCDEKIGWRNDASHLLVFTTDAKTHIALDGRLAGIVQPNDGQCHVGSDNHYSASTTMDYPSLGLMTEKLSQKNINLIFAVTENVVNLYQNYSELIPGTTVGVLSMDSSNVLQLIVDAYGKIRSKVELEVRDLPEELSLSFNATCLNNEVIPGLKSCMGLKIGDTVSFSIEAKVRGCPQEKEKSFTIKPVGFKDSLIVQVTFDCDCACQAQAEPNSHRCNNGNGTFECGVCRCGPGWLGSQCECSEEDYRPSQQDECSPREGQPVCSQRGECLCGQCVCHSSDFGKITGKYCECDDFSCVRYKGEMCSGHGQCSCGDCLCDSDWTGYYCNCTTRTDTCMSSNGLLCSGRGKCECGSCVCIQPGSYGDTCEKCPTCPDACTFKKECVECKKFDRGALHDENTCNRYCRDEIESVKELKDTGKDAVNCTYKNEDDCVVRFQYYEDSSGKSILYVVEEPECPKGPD

koff (integrin αvβ3): 0.0032 s⁻¹
Sequence: LRRFSTAPFAFIDINDVINF [AXT050]
organ with highest detection / main route of clearance (MDA-MB-231 tumors): highest level of its detection in the kidneys

Source: article PMC6035748 (Journal of biomedical materials research. Part A, 2018)
